M1 agonist: M1 muscarinic receptor agonism. CHO-M1 cells, Fluo-4 calcium fluorescence, agonist mode; hits give high values. B-score at 10 µM. 64,000 compounds, 3% hits;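 active = fluorescence rise, raw or as B-score row- and column-corrected plate score, outside the 99.7% band of its plate's samples, either direction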
Htt clearance: mutant huntingtin protein clearance; HeLa Exon1htt(103Q)mCFP, aggregate imaging; zero = plate's median compound well; inhibition, % at 1.5 µM; 47,000 compounds, 0.42% hits;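 active = inhibition of aggregate fluorescence above about 70%, also judged a hit by eye on the cell image, limit read from the data, passing the limit was not always enough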;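 note: cells exposed to compound for three days before fixation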
D1 allo mod: allosteric modulators of human D1 dopamine receptor. HEK293 D1, CRE-luciferase, dopamine EC30 potentiation; actives deviate in either direction. AID 641. B-score at 10 µM. P21728. 58,000 compounds, 5.9% hits;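 active = luminescence count or its row- and column-corrected plate score outside the 99.7% band of the plate's sample wells, on either side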
SF-1 act: activators of human nuclear receptor SF-1. Q13285. CHO-K1 Gal4-SF-1 LBD luciferase reporter; % increase over DMSO SF-1-specific signal. activation, % at 10 µM. 65,000 compounds, 1.9% hits. AID 522;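 active = activation above the mean activation of all tested compounds plus 3 SD, cut at about 50% in these data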
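Material: Gal4–SF-1 LBD one-hybrid luciferase reporter in CHO-K1 cells | Amount: 4,000 cells per well | Compound dosing: 10 µM single point, 1% DMSO | Schedule: 20 h compound treatment, 37 °C | Measured by: SteadyLite luciferase luminescence | Evaluation: Percent activation versus DMSO | Control set: DMSO-treated SF-1-transfected cells as negative, DMSO-treated mock-transfected cells lacking SF-1 as background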
RORa activator: activates the human nuclear receptor RORA. P35398. CHO-K1 Gal4-RORA LBD luciferase reporter, luminescence; percent increase over mock-subtracted basal signal. activation, % at 10 µM. 65,000 compounds, 1.5% hits;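 active = activation above the mean of all tested compounds plus 3 SD, cut at about 49% in these data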;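 note: 0% = DMSO-treated RORA cells and 100% = added signal equal to DMSO minus mock-transfected cells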
M1 antagonist: antagonists of rat M1 muscarinic receptor; P08482; CHO-M1 cells, Fluo-4 calcium, ACh EC80 antagonist mode; hits give low values; B-score at 10 µM; 64,000 compounds, 3.4% hits; AID 628;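 active = calcium fluorescence response, raw or row-and-column corrected B-score, differing from the plate sample mean either way at a set confidence level, mostly lower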
Target sequence (P08482 whole entry, looked up): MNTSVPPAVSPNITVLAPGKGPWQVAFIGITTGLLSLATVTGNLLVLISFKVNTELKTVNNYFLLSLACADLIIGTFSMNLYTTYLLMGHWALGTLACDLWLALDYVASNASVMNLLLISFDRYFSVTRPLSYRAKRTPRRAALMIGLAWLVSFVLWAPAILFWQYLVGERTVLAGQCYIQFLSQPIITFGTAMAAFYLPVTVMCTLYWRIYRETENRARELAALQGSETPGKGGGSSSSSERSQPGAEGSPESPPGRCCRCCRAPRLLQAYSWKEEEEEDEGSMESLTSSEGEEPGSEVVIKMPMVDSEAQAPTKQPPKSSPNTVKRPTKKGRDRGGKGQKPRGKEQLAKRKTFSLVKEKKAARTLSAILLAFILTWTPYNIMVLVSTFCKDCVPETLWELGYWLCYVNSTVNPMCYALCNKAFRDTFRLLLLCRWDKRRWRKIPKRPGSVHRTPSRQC
D1 PAM confirm: D1 receptor (human) allosteric modulation, confirmed | luminescence at 10 µM | AID 642 | 2,200 compounds, 88% hits | shares compounds with D1 allo mod | HEK293 D1 CRE-luciferase, dopamine EC30 potentiation; hits give high values;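 active = luminescence in either of two replicates above the same-plate mean plus 3 SD of the low-dose dopamine control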
D1 no dopamine: activates D1 CRE-luciferase signal without dopamine present; shares compounds with D1 allo mod; HEK293 D1 CRE-luciferase, luminescence, no dopamine; hits give high values; luminescence at 10 µM; 1,900 compounds, 0.8% hits; AID 646; in the data active = luminescence above about 3900
Isoprot counter: counter-screen for D1 modulators: isoproterenol response in HEK293 cells. shares compounds with D1 allo mod. HEK293 D1 CRE-luciferase, isoproterenol EC30 counter-screen. calls only at 10 µM. 2,200 compounds, 63% hits. AID 647;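 active = luminescence in either replicate above plate mean of wells with a partly effective reference agonist dose plus 3 SD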;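 note: isoproterenol raises cAMP through native beta-adrenoceptor Gs so signal bypasses D1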
The depositor's hits bear a star; i = inactive; / = no result shown; + = active, no number. An excerpt weighted towards active compounds, which were near 11% of everything screened.

SMILES	M1 agonist	Htt clearance	D1 allo mod	SF-1 act	RORa activator	M1 antagonist	D1 PAM confirm	D1 no dopamine	Isoprot counter
CCOC(=O)c1c(NC(=O)Cc2cccs2)sc(C(=O)N2CCCCC2)c1C	-0.21	-28	12*	7	-7	0.028	17816*	1812	+
CCOC(=O)N1CCC(NC(=O)Cc2ccc(-n3c(=O)[nH]c4ccccc4c3=O)cc2)CC1	-0.082	/	-0.06	-5	-7	-0.39	/	/	/
CCn1c(=O)c2cc(S(=O)(=O)NC3CCCCC3)ccc2n(CC)c1=O	0.47	-62	4.2*	6	7	0.03	6924*	1232	i
Cc1cc(N2CCN(c3ccccc3)CC2)nc(-c2ccccc2)n1	-2.6	/	0.37	-14	-1	-0.79	/	/	/
O=C(O)c1ccc(-c2ccc(O)c(F)c2)cc1	1.6	/	5.9*	3	-10	-0.97	7760*	1624	+
N#Cc1nc(N2CCCCC2)nc(N2CCOCC2)n1	-0.14	/	7.5*	-3	21	-1.4	9460*	/	+
CCc1nc(NCCCn2ccnc2)c2oc3ccccc3c2n1	-0.65	0	5.5*	4	3	0.099	13664*	/	+
COc1ccc(NC(=O)c2cc([N+](=O)[O-])nn2Cc2ccccc2)c(C)c1	/	-31	/	/	/	/	/	/	/
Cc1cc(-c2nc3ccccc3o2)c2ccccc2n1	0.34	-30	15*	-2	-12	-0.29	14660*	/	+
O=C(CSc1nnc(-c2ccccn2)n1Cc1ccccc1)NC1CCCC1	0.012	18	-0.099	-1	4	0.29	/	/	/
COCCOC(=O)C1=C(C)N=C2SCCC(=O)N2C1c1cc(Br)ccc1OC (configuration not stated)	0.25	/	-0.29	-6	-1	-0.086	/	/	/
CCOc1ccccc1C(=O)N1CCN(c2cccc(Cl)c2)CC1	-0.25	/	5.6*	-55	-52	-0.16	10528*	2016	+
COc1ccc(CN(Cc2nc3ccccc3c(=O)[nH]2)C(=O)NC2CCCCC2)cc1	-0.16	7	1.2	-1	-15	-0.09	/	/	/
N#CCSc1nnc(CNc2cccc(Cl)c2)o1	0.016	/	4*	0	6	0.0063	4760	/	i
COc1ccc(-c2nnc(SCC(=O)N3CCCc4ccccc43)o2)cc1OC	-0.28	31	16*	-14	-10	0.98	19988*	1836	+
Nc1ccccc1-c1nnc(SCc2ccccc2F)[nH]c1=O	-0.23	/	/	0	-3	1.5	/	/	/
CCCc1cc(C(N)=O)c(NC(=O)C2CCCO2)s1 (configuration not stated)	0.67	-11	0.88	-20	4	0.021	/	/	/
CCCc1nc(N2CCOCC2)c(C#N)c2c1CCCC2	-0.27	/	6.5*	4	-5	0.36	7888*	1524	i
CCn1c(CNc2cccc(Cl)c2)nnc1SCC(=O)OC1CCCCC1	-0.35	/	-0.11	1	-11	-0.36	/	/	/
O=C(CCn1c(=O)oc2ccccc21)Nc1ccc2c(c1)OCCO2	-0.084	/	-0.43	49	12	-0.026	/	/	/
O=C(O)CCSCC(=O)Nc1c(C(=O)C2CC2)oc2ccccc12	-0.28	10	8.3*	-3	6	0.44	14596*	/	+
CCOC(=O)c1cccnc1SCC(=O)N(C)c1ccccc1	0.36	4	0.17	-19	-29	0.38	/	/	/

High-throughput results deposited in PubChem BioAssay by several laboratories.
